Results as given in ChEMBL document CHEMBL2040753, “Development of potent and selective inhibitors of aldo-keto reductase 1C3 (type 5 17β-hydroxysteroid dehydrogenase) based on N-phenyl-aminobenzoates and their structure-activity relationships” (J Med Chem, 2012).

What was measured:
[1] = biological target: T1, Aldo-keto reductase family 1 member C3 (Homo sapiens, UniProt P42330); assay: Inhibition of recombinant AKR1C3 assessed as NADP+ dependent oxidation of S-tetralol by fluorescence assay
T1 sequence (P42330 whole entry): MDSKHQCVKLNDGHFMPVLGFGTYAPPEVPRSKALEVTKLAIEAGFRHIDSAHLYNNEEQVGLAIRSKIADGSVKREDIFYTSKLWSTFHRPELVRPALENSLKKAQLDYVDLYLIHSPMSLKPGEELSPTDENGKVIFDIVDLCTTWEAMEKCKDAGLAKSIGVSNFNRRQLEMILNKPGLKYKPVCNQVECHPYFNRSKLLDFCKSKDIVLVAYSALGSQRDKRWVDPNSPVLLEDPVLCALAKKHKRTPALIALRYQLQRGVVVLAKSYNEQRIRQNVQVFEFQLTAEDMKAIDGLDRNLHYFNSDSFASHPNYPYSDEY

[2] = biological target: T2, Aldo-keto reductase family 1 member C2 (Homo sapiens, UniProt P52895); assay: Inhibition of recombinant AKR1C2 assessed as NADP+ dependent oxidation of S-tetralol by fluorescence assay
T2 sequence (P52895 whole entry): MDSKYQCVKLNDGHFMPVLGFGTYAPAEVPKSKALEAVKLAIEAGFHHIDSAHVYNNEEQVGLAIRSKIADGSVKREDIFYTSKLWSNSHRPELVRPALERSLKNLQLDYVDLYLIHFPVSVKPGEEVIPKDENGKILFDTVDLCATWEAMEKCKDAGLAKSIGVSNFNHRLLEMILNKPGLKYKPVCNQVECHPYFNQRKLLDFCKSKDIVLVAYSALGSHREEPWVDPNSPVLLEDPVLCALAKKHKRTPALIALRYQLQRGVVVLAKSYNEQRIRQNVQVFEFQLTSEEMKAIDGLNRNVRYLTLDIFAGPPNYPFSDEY
How it was run: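 Homogeneous recombinant enzyme; continuous oxidation of S-tetralol (at each isoform's KM) with 200 μM NADP+ in 100 mM phosphate pH 7.0, 4% DMSO, 37 °C. Initial velocities compared with solvent control; quadruplicate points over a range of inhibitor concentrations; IC50 from curve fit.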

SMILES | IC50 [1] [nM] | IC50 [2] [nM]
CC(=O)c1ccc(Nc2ccccc2C(=O)O)cc1 | 130 | 400
COc1ccc(Nc2cc(OC)ccc2C(=O)O)cc1 | 250 | 910
COc1ccc(C(=O)O)c(Nc2ccc(Br)cc2)c1 | 150 | 540
COc1ccc(C(=O)O)c(Nc2ccccc2)c1 | 1660 | 1490
O=C(O)c1ccccc1Nc1cccc([N+](=O)[O-])c1 | 40 | 510
COc1cc(Nc2cccc(C(=O)O)c2)cc(OC)c1 | 360 | 56200
CC(=O)c1cccc(Nc2cccc(C(=O)O)c2)c1 | 560 | 36600
CC(=O)c1ccc(Nc2ccc(C(=O)O)cc2)cc1 | 2500 | 24500
CC(=O)c1ccc(Nc2ccc(Cl)cc2)c(C(=O)O)c1 | 600 | 2230
Cc1cccc(Nc2ccccc2C(=O)O)c1 | 240 | 380
CC(=O)c1ccc(Nc2cccc(C)c2)c(C(=O)O)c1 | 1940 | 2840
COc1cc(Nc2cc(OC)ccc2C(=O)O)cc(OC)c1 | 2220 | 6780
CC(=O)c1ccc(Nc2ccccc2[N+](=O)[O-])c(C(=O)O)c1 | 1110 | 3970
COc1cc(Nc2ccc(C(=O)O)cc2)cc(OC)c1 | 2530 | 69900
O=C(O)c1ccccc1Nc1ccc([N+](=O)[O-])cc1 | 160 | 280
COc1ccc(Nc2ccc(C(C)=O)cc2C(=O)O)c([N+](=O)[O-])c1 | 260 | 3930
CC(=O)c1ccc(Nc2cc(C(F)(F)F)cc(C(F)(F)F)c2)c(C(=O)O)c1 | 1760 | 16000
CC(=O)c1ccc(Nc2ccc(Br)cc2)c(C(=O)O)c1 | 250 | 490
O=C(O)c1ccc(Nc2ccccc2C(=O)O)cc1 | 2740 | 3260
COc1cc(Nc2ccccc2C(=O)O)cc(OC)c1 | 890 | 3400
Cc1ccc(Nc2ccccc2C(=O)O)cc1 | 360 | 1460
COc1ccc(C(=O)O)c(Nc2ccc(C)cc2)c1 | 800 | 1110

SMILES | IC50 [1] [nM] | IC50 [2] [nM]
COc1cccc(Nc2ccc(C(=O)O)cc2)c1 | 2650 | 84400
O=C(O)c1ccccc1Nc1cccc(Cl)c1 | 150 | 150
CC(=O)c1ccc(Nc2ccccc2C(C)=O)c(C(=O)O)c1 | 4440 | 12700
COc1ccccc1Nc1cccc(C(=O)O)c1 | 1650 | 26600
O=C(O)c1ccc(Nc2ccc([N+](=O)[O-])cc2)cc1 | 1320 | 11100
COc1cccc(Nc2cc(OC)ccc2C(=O)O)c1 | 570 | 1470
COc1ccc(C(=O)O)c(Nc2ccc(Cl)cc2)c1 | 220 | 290
COc1ccc(C(=O)O)c(Nc2ccc(C(=O)O)cc2)c1 | 690 | 980
O=C(O)c1cccc(Nc2ccccc2C(=O)O)c1 | 980 | 4160
O=C(O)c1cccc(Nc2cccc([N+](=O)[O-])c2)c1 | 290 | 19300
CC(=O)c1ccc(Nc2ccc(C)cc2)c(C(=O)O)c1 | 1650 | 8230
COc1ccc(Nc2ccc(C(=O)O)cc2)cc1 | 2210 | 22900
O=C(O)c1ccccc1Nc1ccc(Cl)cc1 | 70 | 410
CC(=O)c1ccc(Nc2cccc(C(F)(F)F)c2)c(C(=O)O)c1 | 730 | 2670
Cc1cccc(Nc2cccc(C(=O)O)c2)c1 | 1880 | 22900
CC(=O)c1ccc(Nc2ccc(C(C)(C)C)cc2)c(C(=O)O)c1 | 280 | 7050
CC(=O)c1ccc(Nc2ccc(C(=O)O)cc2)c(C(=O)O)c1 | 1550 | 18900
COc1ccc(C(=O)O)c(Nc2ccc(C(C)(C)C)cc2)c1 | 80 | 700
O=C(O)c1ccc(Nc2ccc(Cl)cc2)cc1 | 1050 | 20000
COc1cccc(Nc2ccccc2C(=O)O)c1 | 570 | 1110
Cc1cccc(Nc2ccc(C(=O)O)cc2)c1 | 1670 | 21500
O=C(O)c1cccc(Nc2ccccc2[N+](=O)[O-])c1 | 150 | 4770
